Measurements gathered from unrelated publications.
Protocols differ between the studies behind these lines.
Cell line: SW-620
Observed: cell growth or viability

COc1ccc(C(=O)/C=C/c2ccccc2Br)cc1S(N)(=O)=O
GI50 (SRB; 48 h): 1.8 µM

O=C(/C=C/c1ccc2c(=O)n(Cc3ccc(Cl)cc3)cnc2c1)NO
IC50 (SRB; 48 h): 0.671 µM

COc1cc(Nc2nccc(-c3cnn4nc(OC)ccc34)n2)cc(C(F)(F)F)c1
IC50 (ATP luminescence): 0.16 µM

O=C(/C=C/c1ccc2c(=O)n(Cc3ccc(F)cc3)cnc2c1)NO
IC50 (SRB; 48 h): 1.03 µM

COc1ccc(C(=O)/C=C/c2cccnc2)cc1S(N)(=O)=O
inhibition (SRB; 10 µM): 87%

Cc1ccc(Cn2cnc3ccc(/C=C/C(=O)NO)cc3c2=O)cc1
IC50 (SRB; 48 h): 1.43 µM

Cc1cc(C)n(C(=S)[S][Au][PH](CCCCCC[PH]([Au][S]C(=S)n2nc(C)cc2C)(c2ccccc2)c2ccccc2)(c2ccccc2)c2ccccc2)n1
GI50: 1.26 µM

COc1ccc(C(=O)/C=C/c2cccc(Cl)c2Cl)cc1S(N)(=O)=O
GI50 (SRB; 48 h): 1.6 µM

O=C(O)C[C@H](O)C[C@H](O)/C=C/c1c(C2CC2)nc2ccccc2c1-c1ccc(F)cc1
IC50 (SRB; 72 h): 0.54 mg/L

COc1ccc(C(=O)/C=C/c2ccc3c(c2)OCCO3)cc1S(N)(=O)=O
inhibition (SRB; 10 µM): 68%

COc1cccc2c1C(=O)c1c(O)c3c(c(O)c1C2=O)C[C@@](O)(C(=O)CO)C[C@@H]3O[C@H]1C[C@H](N)[C@H](O)[C@H](C)O1
IC50 (MTT; 48 h): 2.57 mg/L

COc1ccc(C(=O)/C=C/c2c(F)cccc2Cl)cc1S(N)(=O)=O
GI50 (SRB; 48 h): 3.6 µM

O=C(/C=C/c1ccc2c(=O)n(Cc3ccccc3)cnc2c1)NO
IC50 (SRB; 48 h): 1.13 µM

CC(=O)Nc1cccc(-n2c(=O)n(C3CC3)c(=O)c3c(Nc4ccc(I)cc4F)n(C)c(=O)c(C)c32)c1
viability (resazurin; 50 nM, 72 h): 25.7%

O=C(/C=C/c1ccc2c(=O)n(CCCl)cnc2c1)NO
IC50 (SRB; 48 h): 5.65 µM

CC[C@H](C)C(=O)O[C@H]1CCC=C2C=C[C@H](C)[C@H](CC[C@@H]3C[C@@H](O)CC(=O)O3)[C@H]21
IC50 (SRB; 72 h): 0.48 mg/L
